The values below come from ChEMBL document CHEMBL2177000, “Pharmacokinetic optimization of class-selective histone deacetylase inhibitors and identification of associated candidate predictive biomarkers of hepatocellular carcinoma tumor response” (J Med Chem, 2012).

Data set [1] in a line: Clearance in BALB/C mouse at 10 mg/kg, po or 2 mg/kg, iv by LC-MS/MS method. It counts as ADME, organism-based. The conditions noted are these: in vivo. The method, boiled down:
(§1)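 Female-unspecified BALB/C nude mice (15−20 g, N = 16 per arm); iv bolus 2 mg/kg in 5% DMSO/40% PEG400/55% saline and/or oral gavage 10 mg/kg as 0.445% microcrystalline cellulose microsuspension. Blood sampled at nine (iv) or eight (po) time points into sodium heparin tubes; plasma by LC-MS/MS; noncompartmental analysis.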

The nature of data set [2]: Clearance in human liver microsomes at 1 uM incubated for 10 mins by LC-MS/MS method. The data set is classed as ADME, Microsome. The method, boiled down:
(§2)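 Liver microsomes (human or mouse, 0.5 mg/mL) in 100 mM potassium phosphate pH 7.4 with 1 μM compound, prewarmed 10 min at 37 °C, started with NADPH (10 mM); stopped at 0, 3, 6, 9, 15, 30 min with ice-cold methanol containing tolbutamide internal standard; LC-MS/MS. Hepatic clearance (mL/min/kg) calculated from intrinsic clearance.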
A general note: Liver microsomes are a subcellular fraction often used to study metabolism.

In data set [3] the test system is Mus musculus. Briefly: (§3) Half life in BALB/C mouse at 10 mg/kg, po or 2 mg/kg, iv by LC-MS/MS method. The data set is classed as ADME, organism-based. The conditions noted are these: in vivo. Summed up:
as §1

The test system of data set [4] is Mus musculus. In words: (§4) Tmax in BALB/C mouse at 10 mg/kg, po or 2 mg/kg, iv by LC-MS/MS method. The note with it: in vivo. It counts as ADME, organism-based. Summed up:
(§5)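 Single-dose PK: iv bolus 2 mg/kg in 5% DMSO/40% PEG400/55% saline and/or oral gavage 10 mg/kg as 0.445% microcrystalline cellulose microsuspension; BALB/C nude mice (15−20 g, N = 16 per arm) or male Sprague−Dawley rats (250 ± 20 g, N = 3). Blood at eight (po) or nine (iv) time points into sodium heparin, plasma by LC-MS/MS, noncompartmental analysis.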

Data set [5] has as its system Mus musculus. Briefly: (§6) AUC in BALB/C mouse at 10 mg/kg, po or 2 mg/kg, iv by LC-MS/MS method. It counts as ADME, organism-based, Plasma. The conditions noted are these: in vivo. The method, boiled down: as §1
Data set [6] deals with Mus musculus. Briefly: (§7) Cmax in BALB/C mouse at 10 mg/kg, po or 2 mg/kg, iv by LC-MS/MS method. The data set is classed as ADME, organism-based. The conditions noted are these: in vivo. Summed up:
as §1

Data set [7] in a line: Clearance in mouse liver microsomes at 1 uM incubated for 10 mins by LC-MS/MS method. The data set is classed as ADME, Microsome. The method, boiled down:
as §2

The subject of data set [8] is Mus musculus. In words: (§8) Oral bioavailability in BALB/C mouse at 10 mg/kg by LC-MS/MS method. The data set is classed as ADME, organism-based. The note with it: in vivo. The method, boiled down:
(§9)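 Bioavailability from single-dose iv (2 mg/kg, 5% DMSO/40% PEG400/55% saline) and oral gavage (10 mg/kg, 0.445% microcrystalline cellulose microsuspension) studies in BALB/C nude mice (N = 16 per arm); plasma at eight (po) or nine (iv) time points, LC-MS/MS, noncompartmental analysis.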

For data set [9], the target named is Cytochrome P450 3A4 (Homo sapiens, UniProt P08684). In words: Inhibition of CYP3A4 in human liver microsomes in presence of NADPH by LC-MS/MS method. The data set is classed as ADME, Microsome.
Data set [10] addresses T1, Cytochrome P450 1A2 (Homo sapiens, UniProt P05177).
T1 sequence (P05177 whole entry): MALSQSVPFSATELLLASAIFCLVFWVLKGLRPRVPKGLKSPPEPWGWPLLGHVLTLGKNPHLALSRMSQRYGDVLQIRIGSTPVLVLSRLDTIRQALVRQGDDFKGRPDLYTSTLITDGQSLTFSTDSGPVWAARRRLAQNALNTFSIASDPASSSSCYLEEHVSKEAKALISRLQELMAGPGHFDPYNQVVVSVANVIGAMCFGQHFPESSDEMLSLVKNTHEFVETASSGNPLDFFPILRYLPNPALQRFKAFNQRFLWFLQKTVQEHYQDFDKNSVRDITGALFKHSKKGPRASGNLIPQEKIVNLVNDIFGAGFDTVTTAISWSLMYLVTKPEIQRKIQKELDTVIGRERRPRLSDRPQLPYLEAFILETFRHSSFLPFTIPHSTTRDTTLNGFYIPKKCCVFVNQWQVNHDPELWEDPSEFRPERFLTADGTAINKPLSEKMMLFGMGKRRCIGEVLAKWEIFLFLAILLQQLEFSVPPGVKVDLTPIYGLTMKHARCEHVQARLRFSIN
Briefly: Inhibition of CYP1A2 in human liver microsomes in presence of NADPH by LC-MS/MS method. The data set is classed as ADME, Microsome.

Data set [11] is described as follows: as §3. It counts as ADME, organism-based. The note with it: BALB/C, in vivo. The method, boiled down: as §1
Data set [12] in a line: as §4. The data set is classed as ADME, organism-based. The note with it: BALB/C, in vivo. Summed up: as §5
Data set [13] addresses Cytochrome P450 2C9 (Homo sapiens, UniProt P11712). In words: Inhibition of CYP2C9 in human liver microsomes in presence of NADPH by LC-MS/MS method. It counts as ADME, Microsome.
A short description of data set [14]: as §6. The note with it: BALB/C, plasma. It counts as ADME, organism-based, Plasma. Summed up: as §1
Data set [15] concerns the target Histone deacetylase (Homo sapiens) (UniProt Q13547+O15379+Q9UBN7+Q92769+Q9UQL6+Q8WUI4+Q9BY41+Q96DB2+P56524+Q9UKV0+Q969S8). Briefly: Inhibition of Class 1 histone deacetylase in human HeLa cells assessed as induction in p21 protein expression at 3 uM incubated for 16 hrs by luciferase reporter gene assay relative to HDAC inhibitor entinostat. The data set is classed as cell-based. More on the design: scale not given: the % may be the effect or the level left. (In general: A reporter such as luciferase makes a cellular process visible.)

A short description of data set [16]: as §7. The data set is classed as ADME, organism-based. The conditions noted are these: BALB/C, in vivo. The method, boiled down:
as §1

For data set [17], the target named is Cytochrome P450 2D6 (Homo sapiens, UniProt P10635). In words: Inhibition of CYP2D6 in human liver microsomes in presence of NADPH by LC-MS/MS method. It counts as ADME, Microsome.
Data set [18] deals with Voltage-gated inwardly rectifying potassium channel KCNH2 (Homo sapiens, UniProt Q12809). Briefly: Inhibition of human ERG expressed in CHO cells by patch clamp method. It counts as cell-based. (In general: In patch-clamp work, channel activity is measured electrically.)
The nature of data set [19]: Volume of distribution at steady state in BALB/C mouse at 10 mg/kg, po or 2 mg/kg, iv by LC-MS/MS method. It counts as ADME, organism-based. Also on record: unit not given here. The conditions noted are these: in vivo, read-out: Vdss. The method, boiled down: as §5
Data set [20] deals with Cytochrome P450 2C19 (Homo sapiens, UniProt P33261). Briefly: Inhibition of CYP2C19 in human liver microsomes in presence of NADPH by LC-MS/MS method. It counts as ADME, Microsome.
The nature of data set [21]: as §8. The data set is classed as ADME, organism-based. The note with it: BALB/C, in vivo. Summed up:
as §9

A short description of data set [22]: Volume of distribution at steady state in BALB/C mouse at 5 mg/kg, po or 1 mg/kg, iv by LC-MS/MS method. The data set is classed as ADME, organism-based. The note with it: in vivo, read-out: Vdss. The method, boiled down: (§10)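 Nude-mouse PK at reduced doses, 1 mg/kg iv bolus (5% DMSO, 40% PEG400, 55% saline) and 5 mg/kg oral gavage (microcrystalline cellulose microsuspension); plasma from serial heparinized blood samples (eight po, nine iv time points) quantified by LC-MS/MS, parameters by noncompartmental methods.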

Data set [23] can be described thus: Tmax in BALB/C mouse at 5 mg/kg, po or 1 mg/kg, iv by LC-MS/MS method. The conditions noted are these: in vivo. It counts as ADME, organism-based. Summed up:
as §10

Data set [24] is described as follows: Cmax in BALB/C mouse at 5 mg/kg, po or 1 mg/kg, iv by LC-MS/MS method. The data set is classed as ADME, organism-based. The note with it: in vivo. Summed up: (§11)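 BALB/C nude mice (15−20 g) given 5 mg/kg po and 1 mg/kg iv; blood collected at eight (po) or nine (iv) time points into sodium heparin tubes, plasma stored at −20 °C, measured by LC-MS/MS and analysed noncompartmentally.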

Data set [25] can be described thus: Oral bioavailability in BALB/C mouse at 5 mg/kg by LC-MS/MS method. It counts as ADME, organism-based. The note with it: in vivo. The method, boiled down: as §11
A short description of data set [26]: AUC in BALB/C mouse at 5 mg/kg, po or 1 mg/kg, iv by LC-MS/MS method. It counts as ADME, organism-based. The conditions noted are these: plasma. Summed up:
as §11

Data set [27] is described as follows: Half life in BALB/C mouse at 5 mg/kg, po or 1 mg/kg, iv by LC-MS/MS method. It counts as ADME, organism-based. The note with it: in vivo. The method, boiled down:
as §11

Data set [28] can be described thus: Clearance in BALB/C mouse at 5 mg/kg, po or 1 mg/kg, iv by LC-MS/MS method. The note with it: in vivo. The data set is classed as ADME, organism-based. Summed up: as §11

Cytochrome P450 2D6, sequence (P10635 whole entry): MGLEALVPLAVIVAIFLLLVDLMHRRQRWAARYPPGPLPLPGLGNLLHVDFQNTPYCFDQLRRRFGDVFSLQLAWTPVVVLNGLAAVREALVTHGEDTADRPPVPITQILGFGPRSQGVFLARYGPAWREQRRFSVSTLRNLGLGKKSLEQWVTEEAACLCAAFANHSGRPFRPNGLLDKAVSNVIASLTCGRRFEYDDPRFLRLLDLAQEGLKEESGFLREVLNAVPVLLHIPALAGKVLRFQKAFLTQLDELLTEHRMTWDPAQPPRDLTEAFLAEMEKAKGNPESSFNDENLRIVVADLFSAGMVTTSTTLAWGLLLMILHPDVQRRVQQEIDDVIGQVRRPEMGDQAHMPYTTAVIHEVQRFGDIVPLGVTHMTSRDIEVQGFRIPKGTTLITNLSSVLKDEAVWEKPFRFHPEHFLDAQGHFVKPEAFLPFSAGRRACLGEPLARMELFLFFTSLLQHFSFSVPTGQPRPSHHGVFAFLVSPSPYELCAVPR
Cytochrome P450 2C9, sequence (P11712 whole entry): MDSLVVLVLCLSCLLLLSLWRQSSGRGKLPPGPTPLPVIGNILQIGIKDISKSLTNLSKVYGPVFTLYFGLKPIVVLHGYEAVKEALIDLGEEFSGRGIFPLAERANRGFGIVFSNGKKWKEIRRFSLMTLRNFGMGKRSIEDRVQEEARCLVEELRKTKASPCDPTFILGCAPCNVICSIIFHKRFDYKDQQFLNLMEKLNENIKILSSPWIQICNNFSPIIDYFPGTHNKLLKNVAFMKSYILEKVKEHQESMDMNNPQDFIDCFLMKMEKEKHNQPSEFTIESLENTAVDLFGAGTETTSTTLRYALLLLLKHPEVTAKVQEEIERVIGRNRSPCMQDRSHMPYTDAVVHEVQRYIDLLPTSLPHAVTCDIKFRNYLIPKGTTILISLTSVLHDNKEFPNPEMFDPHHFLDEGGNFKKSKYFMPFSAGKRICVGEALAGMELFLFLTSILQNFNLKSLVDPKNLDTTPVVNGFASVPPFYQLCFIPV
Cytochrome P450 2C19, sequence (P33261 whole entry): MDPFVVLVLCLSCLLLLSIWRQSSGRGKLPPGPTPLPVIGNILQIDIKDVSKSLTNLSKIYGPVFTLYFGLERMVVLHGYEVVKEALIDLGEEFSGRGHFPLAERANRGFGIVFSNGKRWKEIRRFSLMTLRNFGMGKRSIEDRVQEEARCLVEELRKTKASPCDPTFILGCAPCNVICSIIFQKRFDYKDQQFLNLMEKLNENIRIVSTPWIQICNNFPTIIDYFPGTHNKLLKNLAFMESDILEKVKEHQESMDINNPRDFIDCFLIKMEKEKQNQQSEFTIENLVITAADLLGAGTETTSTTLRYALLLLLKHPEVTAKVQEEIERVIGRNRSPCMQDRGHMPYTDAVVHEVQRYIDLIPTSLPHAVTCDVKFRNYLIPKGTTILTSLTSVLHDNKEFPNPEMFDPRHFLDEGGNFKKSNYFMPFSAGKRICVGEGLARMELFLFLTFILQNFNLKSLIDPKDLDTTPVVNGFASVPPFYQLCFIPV
Cytochrome P450 3A4, sequence (P08684 whole entry): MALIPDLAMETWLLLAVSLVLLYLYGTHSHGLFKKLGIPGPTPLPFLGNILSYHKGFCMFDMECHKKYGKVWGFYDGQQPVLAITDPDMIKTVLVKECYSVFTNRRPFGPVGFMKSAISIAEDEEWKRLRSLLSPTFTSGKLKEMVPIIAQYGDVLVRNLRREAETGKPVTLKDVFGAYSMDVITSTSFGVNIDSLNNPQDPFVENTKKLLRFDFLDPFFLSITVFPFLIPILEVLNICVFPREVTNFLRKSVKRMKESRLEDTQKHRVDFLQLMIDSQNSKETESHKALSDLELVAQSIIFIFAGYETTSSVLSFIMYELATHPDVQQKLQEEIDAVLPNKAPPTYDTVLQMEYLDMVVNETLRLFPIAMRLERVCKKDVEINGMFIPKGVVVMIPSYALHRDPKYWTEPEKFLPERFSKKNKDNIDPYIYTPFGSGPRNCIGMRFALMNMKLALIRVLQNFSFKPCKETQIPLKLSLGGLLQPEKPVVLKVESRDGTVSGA
Voltage-gated inwardly rectifying potassium channel KCNH2, sequence (Q12809 whole entry): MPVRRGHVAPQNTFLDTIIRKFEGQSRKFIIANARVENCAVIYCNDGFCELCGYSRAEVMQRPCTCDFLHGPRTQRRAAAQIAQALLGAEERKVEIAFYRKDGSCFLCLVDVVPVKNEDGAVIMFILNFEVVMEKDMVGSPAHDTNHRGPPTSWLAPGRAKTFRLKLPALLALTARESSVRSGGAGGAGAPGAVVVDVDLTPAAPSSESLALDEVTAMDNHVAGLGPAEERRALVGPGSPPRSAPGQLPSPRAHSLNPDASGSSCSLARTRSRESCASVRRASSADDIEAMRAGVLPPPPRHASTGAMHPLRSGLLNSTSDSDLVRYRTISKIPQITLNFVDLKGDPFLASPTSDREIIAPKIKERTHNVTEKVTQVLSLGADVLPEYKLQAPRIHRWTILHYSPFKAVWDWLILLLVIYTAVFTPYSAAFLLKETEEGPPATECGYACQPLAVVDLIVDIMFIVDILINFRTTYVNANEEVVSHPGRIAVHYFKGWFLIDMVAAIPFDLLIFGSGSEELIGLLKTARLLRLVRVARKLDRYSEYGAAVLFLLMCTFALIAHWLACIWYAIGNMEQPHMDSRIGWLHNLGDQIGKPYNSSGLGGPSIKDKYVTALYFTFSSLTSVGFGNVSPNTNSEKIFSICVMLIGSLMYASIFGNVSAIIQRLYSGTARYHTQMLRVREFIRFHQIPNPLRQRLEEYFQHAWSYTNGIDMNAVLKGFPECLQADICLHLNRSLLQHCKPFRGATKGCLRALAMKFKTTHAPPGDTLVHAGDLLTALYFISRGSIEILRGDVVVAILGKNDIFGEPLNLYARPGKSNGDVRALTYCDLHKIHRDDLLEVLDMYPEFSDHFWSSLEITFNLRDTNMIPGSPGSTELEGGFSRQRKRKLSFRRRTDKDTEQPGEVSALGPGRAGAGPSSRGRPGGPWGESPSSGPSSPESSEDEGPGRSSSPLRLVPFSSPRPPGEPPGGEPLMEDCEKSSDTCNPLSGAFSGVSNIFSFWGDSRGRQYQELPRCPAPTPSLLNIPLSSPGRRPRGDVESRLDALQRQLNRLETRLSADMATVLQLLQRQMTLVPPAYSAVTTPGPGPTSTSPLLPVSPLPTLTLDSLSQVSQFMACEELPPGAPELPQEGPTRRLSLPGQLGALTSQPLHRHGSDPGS

The compound `CN1C[C@H](C(=O)Nc2ccc(Cl)cc2)[C@@H](c2ccc(/C=C/C(=O)Nc3ccccc3N)cc2)C1` (racemic) yielded a clearance in data set [1] of 2.34 L/h/kg. Besides, the CLhep predicted at 1 µM is 0.3 L/h/kg in data set [2] and 2.1 L/h/kg in [7]. The t1/2 in data set [3] was 14 h. Also, the time of peak concentration (Tmax) in data set [4] stood at 1 h. Further, the AUC in data set [5] was 2.946 µg·h/mL. In [6], this compound had a maximum concentration (Cmax) of 0.324 µg/mL. For the same compound, the F in data set [8] was determined as 75%.
Take `Nc1ccccc1NC(=O)/C=C/c1ccc([C@H]2CN(CCO)C[C@@H]2C(=O)Nc2ccc(Cl)cc2)cc1` (racemic): the IC50 worked out at 2 µM in data set [9]; 26 µM in data set [10]; 3 µM in [13]; 2 µM in data set [17]; 15 µM in data set [18]; 10 µM in [20]. Also, the clearance in data set [1] came out at 1.2 L/h/kg. The CLhep predicted at 1 µM in data set [2] was 0.66 L/h/kg; in data set [7], 1.44 L/h/kg. In data set [11], this compound gave a half-life of 15 h. Moreover, in data set [12], the time to peak (Tmax) is 0.25 h. The same compound yielded an AUC in data set [14] of 7.1 µg·h/mL. For the same compound, in data set [15], the Activity is 100%. In [16], the Cmax amounted to 0.957 µg/mL. In addition, the Vd in data set [19] stood at 4.1. Besides, the bioavailability in data set [21] stood at 58%.
On to `CN1C[C@H](C(=O)Nc2ccc(F)cc2)[C@@H](c2ccc(/C=C/C(=O)Nc3ccccc3N)cc2)C1` (racemic), for which the Vd in [22] was found to be 16 L. In addition, the CLhep predicted at 1 µM was 0.3 L/h/kg in [2] and 2.04 L/h/kg in data set [7]. Also, in [23], the time of peak concentration (Tmax) was 2 h. In data set [24], this compound gave a Cmax of 0.17 µg/mL. In addition, the Activity in data set [15] stood at 250%. This compound also gave a bioavailability in data set [25] of 95%. Also, the AUC in data set [26] came out at 0.624 µg·h/mL. In [27], this compound showed a half-life of 5 h. Besides, the clearance in data set [28] was 7.62 L/h/kg.
Take `CC(C)(O)CN1C[C@H](C(=O)Nc2ccc(Cl)cc2)[C@@H](c2ccc(/C=C/C(=O)Nc3ccccc3N)cc2)C1` (racemic): the IC50 amounted to 3 µM in [9]; 7 µM in data set [10]; 4 µM in data set [13]; 0.7 µM in data set [17]; 7 µM in data set [20]. The clearance in data set [1] turned out to be 1.98 L/h/kg. Also, the CLhep predicted at 1 µM was 0.84 L/h/kg in data set [2] and 2.04 L/h/kg in data set [7]. Besides, the half-life in data set [11] was 6.5 h. The time of peak concentration (Tmax) in data set [12] amounted to 1 h. The exposure (AUC) in [14] was 5.65 µg·h/mL. The Activity in [15] was 230%. In data set [16], this compound registered a peak concentration (Cmax) of 1.1 µg/mL. Further, in [19], the Vd worked out at 3.7. This compound gave a bioavailability in data set [21] of 100%.

One may read the Tmax as the time at which the peak concentration occurs. In general, AUC refers to concentration integrated over time. A word on the Cmax: it is the peak of the concentration-time curve. Usually IC50 stands for the midpoint of a concentration-inhibition curve. The term half-life denotes the time needed for the level to fall by half in the phase considered. Usually bioavailability stands for dose-corrected exposure relative to a reference, in per cent.
